Laboratory results: ChEMBL document CHEMBL1122398, “Some biological properties of the impure dichloride salt of tetrakis[p-(dimethylamino)phenyl]ethylene and a pinacolone” (1983)
Values joined by “and” are separate entries in the source; they are usually repeats but may differ in a detail not shown here. Equal values may be shown once.

Key:
Mus musculus [1] = experiment: Tested for anti-lymphosarcoma in mice at the dose of 10 mg/kg; assay type: functional
In short: (§1)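 Groups of five female C3H mice received 7.5×10^6 Gardner lymphosarcoma (6C3 HED) cells per mouse intraperitoneally. Starting 1 day later, mice were dosed subcutaneously on the lower back once daily for 5 days, with test material in saline or 10% (CH₃)₂SO. Control mice received vehicle only. Read-outs were average survival in days and the number of mice surviving 50 days.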

Mus musculus [2] = experiment: Tested for average survival days in control mice at a dose of 10 mg/Kg; assay type: functional; in short: as §1
Mus musculus [3] = experiment: Tested for average survival days in control mice at a dose of 5 mg/Kg; assay type: functional; in short: as §1
Mus musculus [4] = experiment: Number of mice with 50-day survival period after treating with 5 mg/Kg of compound out of 5 tested; assay type: functional; in short: as §1
Mus musculus [5] = experiment: Number of mice with 50-day survival period in control group at a dose of 5 mg/Kg tested out of 5 mice treated; assay type: functional; in short: as §1
Mus musculus [6] = experiment: Number of mice with 50-day survival period after treating with 10 mg/Kg of compound out of 5 tested; assay type: functional; in short: as §1
Mus musculus [7] = experiment: Number of mice with 50-day survival period in control group at a dose of 10 mg/Kg tested out of 5 mice treated; assay type: functional; in short: as §1
Mus musculus [8] = experiment: Tested for anti-lymphosarcoma activity in mice at the dose of 5 mg/kg by determining average survivals
Mus musculus [9] = experiment: Tested for anti-lymphosarcoma activity in mice at the dose of 10 mg/kg by determining average survivals; assay type: functional; in short: as §1
Mus musculus [10] = species on record: Mus musculus; experiment: Tested for average survival days in mice (control); assay type: functional; in short: as §1
Mus musculus [11] = species on record: Mus musculus; experiment: Tested for anti-lymphosarcoma activity in mice (control) with 50-day survival period out of 5 tested; assay type: functional; in short: as §1

Compound: CN(C)c1ccc(C(=C(c2ccc(N(C)C)cc2)c2ccc(N(C)C)cc2)c2ccc(N(C)C)cc2)cc1
- Average survival (Mus musculus [1]): 37.6 days
- Average survival (Mus musculus [2]): 14.8 days
- Average survival (Mus musculus [3]): 14.8 days
- No. of survivals (Mus musculus [4]): 1
- No. of survivals (Mus musculus [5]): 0
- No. of survivals (Mus musculus [6]): 4
- No. of survivals (Mus musculus [7]): 0
- Average survival (Mus musculus [8]): 21.5 days

Compound: CN(C)c1ccc(C(=C2C=CC(=[N+](C)C)C=C2)C(=C2C=CC(=[N+](C)C)C=C2)c2ccc(N(C)C)cc2)cc1
- Average survival (Mus musculus [9]): 37.6 days and 42.8 days
- Average survival (Mus musculus [10]): 14.8 days and 23 days
- No. of survivals (Mus musculus [6]): 4

Compound: CN(C)c1ccc(C(=C2C=CC(=[N+](C)C)C=C2)C(c2ccc(N(C)C)cc2)c2ccc(N(C)C)cc2)cc1
- Average survival (Mus musculus [10]): 12.2 days
- No. of survivals (Mus musculus [11]): 0
- No. of survivals (Mus musculus [6]): 0
- Average survival (Mus musculus [8]): 13.2 days
